Legend:
[1] = pKa value of the compound; assay type: physicochemical
In short: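 Potentiometric titration with 0.1 N NaOH to pH ca. 10, ionic strength held constant with 0.15 M KCl.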

GABA transporter = GABA transporter (Rattus norvegicus, UniProt P31647+P23978+P31646+P48056); experiment: In vitro inhibition of rat neuronal (synaptosomal) GABA uptake.; assay type: protein assay
In short: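 Crude rat whole-brain synaptosomes (homogenized in 0.32 M sucrose, 600g and 25000g spins at 4 °C) suspended in oxygenated phosphate medium. Preincubated 10 min at 25 °C with inhibitor, then [3H]GABA added to 50 nM final and incubated 10 min more. Rapid glass-fiber filtration, ice-cold buffer wash, scintillation counting.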

[2] = target: GABA-A receptor; anion channel; experiment: In vitro inhibition of [3H]GABA binding to Gamma-aminobutyric acid receptor from rat brain synaptic membranes.; assay type: cell membranes, Membrane
In short: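 Rat brain synaptic membranes (0.8–1.2 mg protein) incubated in triplicate in 50 mM Tris-citrate pH 7.1 with 5 nM [3H]GABA and various test concentrations, 15 min at 2 °C. Centrifugation at 48000g for 10 min, pellets rinsed twice with cold water, scintillation counting. Nonspecific binding (1 mM GABA) subtracted. IC50 by log-probit analysis of inhibition at at least four concentrations.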

Structure (SMILES)	pKa [1]	IC50 (GABA transporter) [µM]	IC50 [2] [µM]
NCCC(N)C(=O)O (stereo unspecified)	4		0.033
Oc1noc2c1CNCC2			72
Oc1noc2c1CCNCC2		> 300	
Oc1onc2c1CCNCC2	3.3	> 300	15

Results, then the compound that gave them:

pKa [1]	IC50 (GABA transporter) [µM]	IC50 [2] [µM]	Structure (SMILES)
2.6	> 300	> 100	Oc1onc2c1CNCCC2
2.5	> 300	> 100	Oc1onc2c1CCCNC2
3	130	100	Oc1onc2c1CNCC2

Source: ChEMBL document CHEMBL1123396, “Glycine antagonists. Synthesis, structure, and biological effects of some bicyclic 5-isoxazolol zwitterions” (J Med Chem, 1986)
